This is an account of results in ChEMBL document CHEMBL3632581, “Dimers of Melampomagnolide B Exhibit Potent Anticancer Activity against Hematological and Solid Tumor Cells” (J Med Chem, 2015).

Assay [1] in a line: Antileukemic activity against human AML01 cells after 24 hrs by annexin V/7-AAD staining-based flow cytometric analysis. In kind it is functional, cell-based. An outline of the steps: (§1)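 Primary AML specimens from consenting donors, isolated by Ficoll-Paque gradient and sometimes cryopreserved. Cells were held 1 h in serum-free IMDM with 20% BIT 9500, LDL and β-mercaptoethanol before drug (DMSO stock diluted in PBS, ≤0.5% DMSO final). Exposure was 24 h over 0.5-10 μM. Annexin V/7-AAD double-negative cells, normalized to vehicle, gave the EC50. Run in triplicate.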
Background: In flow cytometry, cells or beads pass a laser one at a time.

A short description of assay [2]: Antileukemic activity against human AML05 cells after 24 hrs by annexin V/7-AAD staining-based flow cytometric analysis. In kind it is functional, cell-based. An outline of the steps: as §1
Assay [3] is described as follows: Antileukemic activity against human M9-ENL1 cells after 24 hrs by annexin V/7-AAD staining-based flow cytometric analysis. In kind it is functional, cell-based. An outline of the steps:
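M9-ENL1 cells in alpha-MEM with 5% human plasma, 20% FBS, SCF, IL-3, IL-7 and FLT3. Drug came from a DMSO stock diluted in PBS (≤0.5% DMSO final), for 24 h over 0.5-10 μM. Cells negative for both annexin V and 7-AAD were taken as non-apoptotic and normalized to vehicle. EC50 read from dose-response curves, triplicate.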

Assay [4] can be described thus: Potency index, ratio of parthenolide EC50 to compound EC50 for human M9-ENL1 cells. It is filed as functional.
Assay [5] in a line: Antileukemic activity against human AML02 cells after 24 hrs by annexin V/7-AAD staining-based flow cytometric analysis. It is filed as functional, cell-based. An outline of the steps:
as §1

A short description of assay [6]: Antileukemic activity against human AML03 cells after 24 hrs by annexin V/7-AAD staining-based flow cytometric analysis. In kind it is functional, cell-based. In a few lines: as §1
Assay [7] is described as follows: Cytotoxicity against hematopoietic progenitor cells isolated from human umbilical cord blood by annexin V staining-based flow cytometric analysis. In kind it is cell-based. An outline of the steps:
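Cord-blood mononuclear cells from Ficoll-Paque were plated in serum-free medium, with drug from a DMSO stock (≤0.5% DMSO final). Cells were stained for CD34, CD45 and annexin V. The non-apoptotic fraction (annexin V-negative within the CD34+CD45dim compartment) was normalized to vehicle, and EC50 was fitted where possible. Triplicate.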

Assay [8] can be described thus: Antileukemic activity against human AML04 cells after 24 hrs by annexin V/7-AAD staining-based flow cytometric analysis. It is filed as functional, cell-based. An outline of the steps:
as §1

pEC50: −log10 of the molar value.

As usually defined, the pEC50 is the EC50 on a negative log10 scale, so that one unit is a factor of ten. In the case of `C=C1C(=O)O[C@H]2[C@H]1CC/C(COC(=O)NCCCNC(=O)OC/C1=C/CC[C@@]3(C)O[C@H]3[C@H]3OC(=O)C(=C)[C@@H]3CC1)=C\CC[C@@]1(C)O[C@@H]21`, the pEC50 is 5.59 in assay [1], 5.43 in assay [2], 6.00 in assay [3] and 5.64 in assay [5]. Besides, the “Ratio EC50” value in assay [4] was found to be 2.
Regarding `C=C1C(=O)O[C@H]2[C@H]1CC/C(COC(=O)NCCCCCCNC(=O)OC/C1=C/CC[C@@]3(C)O[C@H]3[C@H]3OC(=O)C(=C)[C@@H]3CC1)=C\CC[C@@]1(C)O[C@@H]21`, the pEC50 was 5.46 in assay [6]; 5.80 in assay [1]; 5.77 in assay [2]; less than 5.00 in assay [7]; 5.43 in assay [8]; 5.82 in assay [3]. The compound further gave a pEC50 in assay [5] of 5.92. In addition, in assay [4], the “Ratio EC50” value was 2.
In the case of `C=C1C(=O)O[C@H]2[C@H]1CC/C(COC(=O)NCCCCCCCNC(=O)OC/C1=C/CC[C@@]3(C)O[C@H]3[C@H]3OC(=O)C(=C)[C@@H]3CC1)=C\CC[C@@]1(C)O[C@@H]21`, the pEC50 is 5.24 in assay [6]; 5.77 in assay [1]; 5.62 in assay [2]; less than 5.00 in assay [7]; 5.44 in assay [8]; 5.96 in assay [3]. The same compound showed a pEC50 in assay [5] of 5.89. Also, the “Ratio EC50” value in assay [4] amounted to 2.
On to `C=C1C(=O)O[C@H]2[C@H]1CC/C(COC(=O)NCCCCCCCCCNC(=O)OC/C1=C/CC[C@@]3(C)O[C@H]3[C@H]3OC(=O)C(=C)[C@@H]3CC1)=C\CC[C@@]1(C)O[C@@H]21`, for which the pEC50 in assay [6] was 5.62; in assay [1], 5.72; in assay [2], 5.49; in assay [7] it was less than 5.00; in assay [8] it was 5.43; in assay [3] it was 5.70. For the same compound, the pEC50 in assay [5] was 5.82. For the same compound, the “Ratio EC50” value in assay [4] was 2.
On to `C=C1C(=O)O[C@H]2[C@H]1CC/C(COC(=O)NCCCCCCCCCCNC(=O)OC/C1=C/CC[C@@]3(C)O[C@H]3[C@H]3OC(=O)C(=C)[C@@H]3CC1)=C\CC[C@@]1(C)O[C@@H]21`, for which the pEC50 is 5.54 in assay [6]; 5.64 in assay [1]; 5.48 in assay [2]; less than 5.00 in assay [7]; 5.38 in assay [8]; 5.54 in assay [3]. In assay [5], this compound gave a pEC50 of 5.70. Further, the “Ratio EC50” value in assay [4] was 2.
Turning to `C=C1C(=O)O[C@H]2[C@H]1CC/C(COC(=O)OCCCCOC(=O)OC/C1=C/CC[C@@]3(C)O[C@H]3[C@H]3OC(=O)C(=C)[C@@H]3CC1)=C\CC[C@@]1(C)O[C@@H]21`, the pEC50 was 6.07 in assay [6]; 6.03 in assay [1]; 5.57 in assay [2]; 5.57 in assay [8]; 5.92 in assay [3]. Further, the “Ratio EC50” value in assay [4] came to 2.
On to `C=C1C(=O)O[C@H]2[C@H]1CC/C(COC(=O)OCCCCCOC(=O)OC/C1=C/CC[C@@]3(C)O[C@H]3[C@H]3OC(=O)C(=C)[C@@H]3CC1)=C\CC[C@@]1(C)O[C@@H]21`, for which the pEC50 is 5.85 in assay [6], 5.68 in assay [2], 5.62 in assay [3] and 5.66 in assay [5]. Further, the “Ratio EC50” value in assay [4] was 2.
`C=C1C(=O)O[C@H]2[C@H]1CC/C(COC(=O)OC/C1=C/CC[C@@]3(C)O[C@H]3[C@H]3OC(=O)C(=C)[C@@H]3CC1)=C\CC[C@@]1(C)O[C@@H]21`: the pEC50 in assay [1] was 5.80; in assay [3], 6.27. Further, the “Ratio EC50” value in assay [4] is reported as 2.
Take `C=C1C(=O)O[C@@H]2C3O[C@]3(C)CC/C=C(\C)CC[C@@H]12` (some centres not stated): the pEC50 is 5.33 in assay [6]; 4.80 in assay [1]; 5.15 in assay [2]; 5.10 in assay [8]; 5.22 in assay [3]; 5.60 in assay [5].
